Source: PubChem BioAssay
SENP1 inh: human SENP1 catalytic domain inhibitors, primary screen, biochemical, FRET, uHTS. Sentrin-specific protease 1 (Homo sapiens), Q9P0U3. recombinant SENP1 catalytic domain, CyPet-SUMO1-YPet FRET cleavage. inhibition, % at 10 µM. actives 0.21% (n = 360,000). AID 624204, 2012;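 active = inhibition at least 30% at 10 µM, raw YFP signal under a set limit, fluorescence ratio 0.5 to 1.5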;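 note: 0% = enzyme with DMSO and 100% = no enzyme wells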
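Test system: recombinant human SENP1 catalytic domain, His6-tagged / Medium: pH 8 Tris buffer with EDTA, NaCl, BME, BSA, NP40, catalase / Also added: SUMO1 FRET substrate flanked by Cypet and Ypet, 25 nM / Times: 50 min reaction at room temperature / Signal: FRET, CFP and YFP emission / Control set: no-enzyme low control and enzyme-plus-DMSO high control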
SENP6 block: SENP6 protease inhibitors, primary screen, biochemical, luminescence, uHTS; Sentrin-specific protease 6 (Homo sapiens), Q9GZR1; Recombinant SENP6 catalytic domain, aminoluciferin luminescence; inhibition, % at 10 µM; actives 1.8% (n = 330,000);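 active = inhibition above about 50% at the single tested dose, limit read from the data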;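 note: plate controls were DMSO wells with enzyme for no effect and DMSO wells lacking enzyme for full effect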
Target sequence (Q9GZR1 628-1112 limits assumed): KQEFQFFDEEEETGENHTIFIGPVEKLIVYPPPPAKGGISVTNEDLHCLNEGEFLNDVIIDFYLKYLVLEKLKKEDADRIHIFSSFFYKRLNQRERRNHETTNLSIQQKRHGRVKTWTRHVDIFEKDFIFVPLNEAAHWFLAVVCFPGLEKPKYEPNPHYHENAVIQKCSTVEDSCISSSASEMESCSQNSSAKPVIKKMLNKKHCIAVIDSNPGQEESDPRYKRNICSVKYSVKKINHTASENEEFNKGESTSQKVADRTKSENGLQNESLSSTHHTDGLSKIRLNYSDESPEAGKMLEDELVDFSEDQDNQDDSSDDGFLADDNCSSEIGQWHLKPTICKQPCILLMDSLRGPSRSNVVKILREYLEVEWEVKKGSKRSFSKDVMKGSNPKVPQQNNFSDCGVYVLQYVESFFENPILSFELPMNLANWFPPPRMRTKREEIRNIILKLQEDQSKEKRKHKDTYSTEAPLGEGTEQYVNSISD
SENP8 block-1: human SENP8 protease inhibitors, primary screen, biochemical, fluorescence, Nedd8 protein substrate, uHTS. Sentrin-specific protease 8 (Homo sapiens), Q96LD8. recombinant SENP8. inhibition, % at 20 µM. actives 0.64% (n = 360,000). AID 602440, 2012; in the data active = inhibition mostly above about 40%, no sharp cut-off; inactive = mostly below about 27%
SENP8 block-2: SENP8 protease inhibitors, primary screen, biochemical, luminescence. Sentrin-specific protease 8 (Homo sapiens), Q96LD8. purified SENP8, Z-RLRGG-aminoluciferin cleavage. inhibition, % at 10 µM. actives 1.2% (n = 330,000); in the data active = inhibition above about 50%
SENP7 inh: SENP7 protease inhibitors, primary screen, biochemical, luminescence, uHTS; Sentrin-specific protease 7 (Homo sapiens), Q9BQF6; recombinant SENP7, Z-RLRGG-aminoluciferin luminescence, 40 min; inhibition, % at 5 µM; actives 1.5% (n = 330,000); AID 434973, 2010;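 active = inhibition above about 50% at the single test dose, limit read from the data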;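 note: plate controls were DMSO with enzyme for no effect and no enzyme buffer wells for full effect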
SENP8 confirm: SENP8 protease inhibitors, retest, confirmation, biochemical, luminescence, single concentration; shares compounds with SENP7 inh; Recombinant SENP8, Z-RLRGG-aminoluciferin luminescence, 60 min; inhibition, % at 12.5 µM; actives 40% (n = 6,200);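 active = mean inhibition across replicates above about 50%, limit read from the data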
SENP6 conf: SENP6 protease inhibitors, confirmation, biochemical, luminescence, single concentration | shares compounds with SENP7 inh | recombinant SENP6, Z-RLRGG-aminoluciferin luminescence | inhibition, % at 12.5 µM | actives 58% (n = 6,200) | AID 488915, 2010
SENP7 confirm: SENP7 protease inhibitors, retest, confirmation, biochemical, luminescence, single concentration; shares compounds with SENP7 inh; recombinant SENP7, Z-RLRGG-aminoluciferin luminescence, 40 min; inhibition, % at 12.5 µM; actives 69% (n = 6,200)
Casp3 select: caspase-3 protease inhibitors, confirmation, selectivity assay for SENP inhibitor project, biochemical, single concentration. shares compounds with SENP7 inh. purified caspase-3, Z-DEVD-aminoluciferin luminescence, 60 min. inhibition, % at 12.5 µM. actives 60% (n = 6,200);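 active = mean inhibition above about 50%, limit read from the data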;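 note: plate controls were enzyme with DMSO for no effect and wells without caspase-3 for full effect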
Target sequence (P42574 28-227 limits assumed): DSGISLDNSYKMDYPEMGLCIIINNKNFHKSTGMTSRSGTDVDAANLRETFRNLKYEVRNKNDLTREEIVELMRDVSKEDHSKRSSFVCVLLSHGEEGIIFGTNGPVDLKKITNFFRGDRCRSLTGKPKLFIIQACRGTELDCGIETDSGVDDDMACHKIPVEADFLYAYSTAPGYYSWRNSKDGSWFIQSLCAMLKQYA
Luc interf: luminescence interference (SENP counter-screen). inhibition, % at 12.5 µM. Pre-incubated SENP8/Z-RLRGG-aminoluciferin, luciferase luminescence interference. actives 39% (n = 6,200). shares compounds with SENP7 inh;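 active = mean inhibition above about 50% when retested at one dose, limit read from the data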;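 note: plate controls were DMSO wells with completed reaction for no effect and substrate without enzyme for full effect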
* hit, by the source's call; · = not tested or not shown. In the library only some 2.5% were active in any assay of this set; here they are far more common.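 Rule for the calls, unless noted: active = mean inhibition above about 50% in the one-dose retest (limit read from the data); inactive = the rest.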

SMILES | SENP1 inh | SENP6 block | SENP8 block-1 | SENP8 block-2 | SENP7 inh | SENP8 confirm | SENP6 conf | SENP7 confirm | Casp3 select | Luc interf
O=C1c2ccccc2C(=O)c2c1cccc2-n1nnc2ccccc21 | 0 | -11 | 32 | 0 | 5 | · | · | · | · | ·
Cc1ccnc(NC(=O)c2ccc(Br)s2)c1 | 1 | 88* | 10 | 82* | 92* | 86* | 87* | 98* | 91* | 88*
O=C(COc1ccc(Cc2ccccc2)cc1)c1ccc(F)cc1 | 2 | 60* | 1 | 26 | 52* | 19 | 36 | 51* | 25 | 11
c1ccc(OCCSc2nnc3sc4ccccc4n23)cc1 | 1 | 80* | 14 | 68* | 16 | -5 | 68* | 88* | 78* | 75*
N#Cc1ccccc1S(=O)(=O)c1ccccc1C(=O)Nc1ccccc1 | 2 | 11 | 0 | -8 | -6 | · | · | · | · | ·
Clc1ccc(-c2cn3cc(Br)ccc3n2)cc1Cl | 1 | 63* | -13 | 59* | 28 | -11 | 23 | -11 | 28 | -16
Fc1cccc(Cc2noc(CN3CCC(c4ccncc4)CC3)n2)c1 | 0 | -7 | 10 | 1 | 8 | · | · | · | · | ·
Cc1ccc(N=Nc2c(O)n(CN3CCOCC3)c3ccccc23)cc1 | -2 | 67* | 6 | 78* | 84* | 33 | 88* | 98* | 63* | 26
O=C(Nc1cccc(O)c1)c1noc2c1CCc1ccccc1-2 | -1 | 97* | 17 | 96* | 99* | 94* | 96* | 102* | 94* | 92*
O=[N+]([O-])c1ccc2c(c1)nnn2-c1ccccc1 | 1 | -22 | 8 | -13 | 3 | · | · | · | · | ·
Nc1nc(-c2nc3ccccc3[nH]2)cs1 | -10 | 52* | -30 | 6 | 28 | 46 | 42 | 72* | 78* | 58*
CC(=O)Nc1nc2ccc(-c3nc4ccccc4o3)cc2s1 | -56 | -2 | -495 | 24 | 64* | 20 | 16 | 20 | 12 | -3
O=C(Nc1nnc(C2CC2)s1)C1COc2ccccc2O1 (stereo unspecified) | 2 | 18 | 3 | 10 | 20 | · | · | · | · | ·
O=C(COC(=O)c1ccc([N+](=O)[O-])s1)Nc1cccc(S(=O)(=O)NC2=NCCCCC2)c1 | 5 | 65* | 19 | 61* | 37 | 80* | 87* | 45 | 10 | 1
Cc1cccc(Nc2nc(-c3cccs3)cs2)n1 | 0 | 90* | -10 | 89* | 81* | 8 | 96* | 102* | 76* | 87*
O=C1Nc2ccccc2SC1=Cc1ccccc1 | 1 | · | -5 | · | · | · | · | · | · | ·
CCC(=O)N1CCCC1(C)C(=O)Nc1ccc(C)c(C)c1 (stereo unspecified) | 2 | · | 18 | · | · | · | · | · | · | ·
C=CCn1cc(F)c(=O)n(CC=C)c1=O | -2 | 17 | -1 | 0 | 0 | · | · | · | · | ·
Cc1cc(C)n2c(=O)[nH]nc2c1 | 6 | · | -493 | · | · | · | · | · | · | ·
O=C(COC(=O)c1ccc([N+](=O)[O-])s1)Nc1ccc(F)cc1 | 2 | 66* | 34 | 69* | 40 | 68* | 88* | 48 | 13 | -5
Cc1cc(C)c(NN=c2c(=O)c3ccccc3c2=O)c(C)c1 | 4 | -2 | 22 | -14 | 32 | · | · | · | · | ·
CCOC(=O)N1CCN(C2CCCN(C(=O)c3cccc(Cl)c3)C2)CC1 (stereo unspecified) | 0 | -11 | -1 | 5 | 3 | · | · | · | · | ·
COc1cc(Br)c(/C=C/c2ccc3cccc(O)c3n2)cc1OC | 0 | 11 | -39 | -9 | 5 | · | · | · | · | ·
COc1cc2sc3ccc(C#CC4(O)CCCCC4)cc3c(=O)c2cc1OC | -116 | 98* | -473 | 94* | 99* | 66* | 70* | 91* | 81* | 24
Cc1ccc(C)c(N(C(=O)c2csnn2)C(C(=O)NC2CCCCC2)c2cccnc2)c1 (stereo unspecified) | -2 | -17 | 13 | -8 | 1 | · | · | · | · | ·
SMILES | SENP1 inh | SENP6 block | SENP8 block-1 | SENP8 block-2 | SENP7 inh | SENP8 confirm | SENP6 conf | SENP7 confirm | Casp3 select | Luc interf
Cc1ccc(/C=N/NC(=O)c2nnn(-c3nonc3N)c2-c2ccc3c(c2)OCO3)s1 | -2 | -21 | -101 | -17 | -16 | · | · | · | · | ·
CCOc1c(Cl)cc(C(=O)Nc2cccc(C(=O)O)c2)cc1Cl | 0 | 95* | 5 | 92* | 88* | 95* | 96* | 101* | 54* | 96*
CC(C)CCOCC(=O)Nc1cccc(C(=O)O)c1 | 0 | 58* | 7 | 9 | 41 | 38 | 35 | 73* | 18 | 62*
CC(C)c1ccc(/C=C/C(=O)Nc2nncs2)cc1 | 0 | 84* | -31 | 73* | 90* | 33 | 54* | 82* | 63* | 17
Cc1ccccc1N(CC(=O)N/N=C/c1ccc(N(C)C)cc1)C(=O)c1ccccc1 | -3 | -19 | -286 | -2 | 2 | · | · | · | · | ·
Cc1cc(=O)[nH]c(N/N=C/c2sccc2C)n1 | 4 | 64* | 2 | 23 | 56* | 41 | 39 | 79* | 81* | 49
O=C(c1ccccc1)c1nnc(-c2ccccc2F)o1 | 0 | 85* | 37 | 90* | 97* | 79* | 96* | 99* | 90* | 31
Cc1cc2oc(=O)cc(Cn3nnc(-c4ccc(Cl)cc4)n3)c2cc1C(C)C | · | -13 | · | -5 | -1 | · | · | · | · | ·
Cc1ccc(-c2nc(N/N=C/c3cccnc3)c3ccccc3n2)cc1 | -4 | 88* | -69 | 87* | 90* | 45 | 77* | 76* | 84* | 21
Cc1ccc(C)c(N=Nc2nc3ccccc3n2C)c1 | 4 | 79* | 21 | 65* | 87* | 90* | 84* | 100* | 63* | 94*
CC(=O)Nc1ccc(SCC(=O)O)cc1 | 3 | -7 | 4 | -12 | -6 | · | · | · | · | ·
